{"data": "Measured values pooled from the literature", "note": "Protocols differ between the studies behind these lines."}
{"Structure (SMILES)": "CC(C)n1cc(C#N)c2cc(-n3cc(C(=O)O)cn3)ccc21", "host": "human", "matrix": "plasma", "route": "oral", "dose": "800 mg", "notes": "multiple doses, once daily, steady state", "Tmax": "4 h"}
{"Structure (SMILES)": "CC(C)(Sc1ccncc1-c1ccc(C#N)c2ccccc12)C(=O)O", "host": "male human", "matrix": "plasma", "route": "oral", "dose": "40 mg", "notes": "single dose, fasted, healthy volunteers", "Tmax": "0.75 h"}
{"Structure (SMILES)": "CC(C)[C@](O)(c1ccc2cc(OC(F)F)c(OC(F)F)cc2c1)c1c[nH]nn1", "host": "female human", "matrix": "plasma", "route": "oral", "dose": "750 mg", "notes": "single dose", "Tmax": "3 h"}
{"Structure (SMILES)": "CNCC[C@H](Oc1cccc2ccccc12)c1cccs1", "host": "female human", "matrix": "plasma", "route": "oral", "dose": "30 mg", "notes": "multiple doses, once daily", "Tmax": "4.7 h"}
{"Structure (SMILES)": "Nc1cc(C(F)(F)F)c(-c2cc(N3CCOCC3)nc(N3CCOCC3)n2)cn1", "host": "human", "matrix": "plasma", "route": "oral", "dose": "50 mg/day", "notes": "patients", "Tmax": "1.02 h"}
{"Structure (SMILES)": "CC(C)(O)c1ccccc1-c1ccc2[nH]c(/C=C/c3ccc(C(F)(F)F)cc3)nc2c1", "host": "male human", "matrix": "plasma", "route": "oral", "dose": "30 mg", "notes": "single dose, fasted", "Tmax": "3.03 h"}
{"Structure (SMILES)": "CCc1nc2c(C)cc(N3CCN(CC(=O)N4CC(O)C4)CC3)cn2c1N(C)c1nc(-c2ccc(F)cc2)c(C#N)s1", "host": "human", "matrix": "plasma", "route": "oral", "dose": "600 mg", "notes": "single dose, fed, healthy volunteers", "Tmax": "3.5 h"}
{"Structure (SMILES)": "CCc1nc(C(N)=O)c(Nc2ccc(N3CCC(N4CCN(C)CC4)CC3)c(OC)c2)nc1NC1CCOCC1", "host": "human", "matrix": "plasma", "route": "oral", "dose": "200 mg", "notes": "multiple doses, patients", "Tmax": "5.92 h"}
{"Structure (SMILES)": "C[C@@]1(c2cc(NC(=O)c3ccc(C#N)cn3)ccc2F)C=CSC(N)=N1", "host": "male human", "matrix": "plasma", "route": "oral", "dose": "1 mg", "notes": "single dose", "Tmax": "0.75 h"}
{"Structure (SMILES)": "CC(C)(C)N/[N+]([O-])=N/OC1CCN(c2ccc(C#N)cn2)CC1", "host": "male human", "matrix": "plasma", "route": "oral", "notes": "single dose, healthy volunteers", "Tmax": "1 to 2 h"}
{"Structure (SMILES)": "CCCCOC(=O)N1CCN(C(=O)[C@H](CP(=O)(O)O)NC(=O)c2cc(N3CC[C@H](OC)C3)nc(-c3ccccc3)n2)CC1", "host": "human", "matrix": "plasma", "route": "subcutaneous", "dose": "8 mg", "notes": "single dose", "Tmax": "0.667 h"}
{"Structure (SMILES)": "NS(=O)(=O)NCCNc1nonc1C(=NO)Nc1ccc(F)c(Br)c1", "host": "human", "matrix": "plasma", "route": "oral", "dose": "100 mg", "notes": "multiple doses, twice daily, steady state, patients", "Tmax": "2 h"}
{"Structure (SMILES)": "C=CC(=O)N1CCC(Oc2cc3c(Nc4ccc(Cl)c(Cl)c4F)ncnc3cc2OC)CC1", "host": "human", "matrix": "plasma", "route": "oral", "dose": "16 mg", "notes": "single dose, fed", "Tmax": "3.01 h"}
{"Structure (SMILES)": "C=CC(=O)N(C)CCOc1c(N)ncnc1-c1cc(F)cc(NC(=O)c2ccc(C3CC3)cc2F)c1C", "host": "human", "matrix": "blood", "route": "oral", "dose": "15 mg", "notes": "single dose, healthy volunteers", "Tmax": "0.5 h"}
{"Structure (SMILES)": "COc1ccc(Oc2cc(N(C)CCOc3ccc(CC4SC(=O)NC4=O)cc3)ncn2)cc1 (stereo not shown)", "host": "male human", "matrix": "plasma", "route": "oral", "dose": "0.5 mg", "notes": "multiple doses, once daily, steady state", "Tmax": "0.67 h"}
{"Structure (SMILES)": "CO[C@@H]1[C@H](OC(=O)N2CC(CCN3CCOCC3)C2)CC[C@]2(CO2)[C@H]1[C@@]1(C)O[C@@H]1CC=C(C)C", "host": "human", "matrix": "plasma", "route": "subcutaneous", "dose": "1.2 mg", "notes": "single dose, healthy volunteers", "Tmax": "0.25 h"}
{"Structure (SMILES)": "Oc1cc(O)c2c(c1)O[C@@H](c1ccc(O)c(O)c1)[C@@H](O)C2", "host": "human", "matrix": "plasma", "route": "oral", "dose": "100 mg", "notes": "single dose", "Tmax": "1 h"}
{"Structure (SMILES)": "CC(C)[C@H](N)C(=O)NCCCS(=O)(=O)O", "host": "human", "matrix": "plasma", "route": "oral", "dose": "171 mg", "notes": "multiple doses, twice daily, fasted", "Tmax": "0.5 h"}
{"Structure (SMILES)": "C#C[C@]1(COP(=O)(O)OP(=O)(O)OP(=O)(O)O)O[C@@H](n2cnc3c(N)nc(F)nc32)C[C@@H]1O", "host": "human", "matrix": "plasma", "route": "oral", "dose": "400 mg", "notes": "single dose", "Tmax": "12.1 h"}
{"Structure (SMILES)": "COc1ccc([C@@H]2CN(C(=O)[C@@H](O)CO)C[C@@]2(C)[C@@H](C)O)cc1OC1CN(c2ccc(C)cn2)C1", "host": "human", "matrix": "plasma", "route": "oral", "dose": "0.1 mg", "notes": "single dose, healthy volunteers", "Tmax": "1 h"}
{"Structure (SMILES)": "Cn1cc(-c2ccc(S(=O)(=O)[C@@H]3C[C@@H](C(=O)NC4(C#N)CC4)N(C(=O)C4(C(F)(F)F)CC4)C3)c(C(F)(F)F)c2)cn1", "host": "human", "matrix": "plasma", "route": "oral", "dose": "3 mg", "notes": "single dose, fasted, healthy volunteers", "Tmax": "5 h"}
{"Structure (SMILES)": "Cc1nc(NC(=O)N2CCC[C@H]2C(N)=O)sc1-c1ccnc(C(C)(C)C(F)(F)F)c1", "host": "human", "matrix": "plasma", "route": "oral", "dose": "90 mg", "notes": "patients", "Tmax": "2 h"}
{"Structure (SMILES)": "CS(=O)(=O)CCC#N", "host": "human", "matrix": "plasma", "route": "oral", "dose": "300 mg", "notes": "single dose, fasted", "Tmax": "1.5 h"}
{"Structure (SMILES)": "CCOc1ccc(Cc2cc([C@@H]3O[C@H](CO)[C@@H](O)[C@H](O)[C@H]3O)ccc2Cl)cc1", "host": "human", "matrix": "plasma", "route": "oral", "dose": "10 mg", "notes": "multiple doses, steady state", "Tmax": "0.77 h"}
{"Structure (SMILES)": "CC(C)n1nc(-c2ccc3oc(N)nc3c2)c2c(N)ncnc21", "host": "human", "matrix": "plasma", "route": "oral", "dose": "3 mg", "notes": "multiple doses, once daily, patients", "Tmax": "0.97 h"}
{"Structure (SMILES)": "O=C(O)C[C@H](O)C[C@H](O)/C=C/c1c(C2CC2)nc2ccccc2c1-c1ccc(F)cc1", "host": "human", "matrix": "plasma", "route": "oral", "dose": "2 mg", "notes": "single dose, fasted, healthy volunteers, tablet", "Tmax": "1.17 h"}
{"Structure (SMILES)": "O=C(Nc1c(Cl)cncc1Cl)c1ccc(OC(F)F)c(OCC2CC2)c1", "host": "human", "matrix": "plasma", "route": "oral", "dose": "0.375 mg", "notes": "multiple doses, once daily", "Tmax": "0.75 h"}
{"Structure (SMILES)": "CCO[C@H]1CCN(Cc2c(OC)cc(C)c3[nH]ccc23)[C@H](c2ccc(C(=O)O)cc2)C1", "host": "human", "matrix": "plasma", "route": "oral", "dose": "200 mg", "notes": "multiple doses, twice daily, patients", "Tmax": "2 h"}
{"Structure (SMILES)": "C[C@@H](Nc1cc(F)cc(F)c1)c1cc(C(=O)N(C)C)cc2c(=O)cc(N3CCOCC3)oc12", "host": "human", "matrix": "plasma", "route": "oral", "dose": "120 mg", "notes": "single dose, patients", "Tmax": "2 h"}
{"Structure (SMILES)": "c1cnc2ccc(Nc3nc(NC4CC4)c4nc[nH]c4n3)cc2c1", "host": "human", "matrix": "plasma", "route": "oral", "dose": "100 mg/m²", "notes": "patients", "Tmax": "5.7 h"}
{"Structure (SMILES)": "COc1cc(N2CCC(N3CCN(C)CC3)CC2)ccc1Nc1ncnc(Nc2ccccc2S(=O)(=O)C(C)C)n1", "host": "human", "matrix": "plasma", "route": "oral", "dose": "200 mg", "notes": "multiple doses, patients", "Tmax": "2.96 h"}
